# Measured values taken from PubChem BioAssay.
# Values without a mark were called inactive. Records with an inconclusive call do not appear. The source made the active and inactive calls.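 The calls were made as follows, unless noted: active = RAM network inhibition above 8.4% in each of two replicates, 3 SD over the compound average; inconclusive = above 8.4% inhibition in only one replicate; inactive = 8.4% inhibition or less in each replicate.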
# What was measured:
# [1] = S. cerevisiae growth inhibition in permissive medium (OD615), pilot counter-assay for S. cerevisiae lifespan shortening project, permissive growth control (AID 705;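 active = growth inhibition above 25% in both replicates, a cutoff set 3 SD above the mean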); settings: OD615, 24 h, at 10 µM, active compounds read high
# Method in brief: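 System: S. cerevisiae with engineered DeaD lifespan system. Medium: SC raffinose/galactose permissive medium. Doses: single compound dose of 10 µM, 0.25% DMSO final. Schedule: 24 h exposure, 30 °C. Measured by: OD615 turbidity read. Read-out: growth inhibition.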
# [2] = S. cerevisiae growth inhibition in restrictive medium, OD615, pilot screen, restrictive growth control, yeast lifespan reduction project (AID 706;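 active = growth inhibition above a set limit, 3 SD over mean compound inhibition, in both replicates, cut at about 43% in these data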;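 also: modified DeaD lifespan yeast strain shifted to restrictive glucose medium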); settings: OD615, 48 h, at 10 µM, active compounds read high
# Method in brief: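 Assay system – genetically modified Saccharomyces cerevisiae, DeaD replicative lifespan assay strain · Medium – CSMM-D glucose medium · Doses – 10 µM compound, 0.25% DMSO · Times – 4 h pre-incubation, 48 h exposure at 30 °C · Signal – optical density at 615 nm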
# [3] = doxorubicin toxicity protection in MRP-1 cells – H69AR cells, CellTiter-Glo, duplicate, MRP-1 activator project, pilot screen (AID 807;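 active = viability increase at or above a cutoff of the median across tested compounds plus 3 SD, cut at about 8.5% in these data, passing the limit was not always enough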;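 also: compound pretreatment 18-22 h then 72 h combined with doxorubicin; 0% = doxorubicin alone and 100% = vehicle without doxorubicin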); settings: H69AR viability with doxorubicin, CellTiter-Glo luminescence; at 10 µM; active compounds read high
# [4] = viability of HCT116 without oncogenic beta-catenin – human colon tumor cells, pilot screen (AID 823;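 active = cell viability at or below a set limit in both duplicate runs, the limit being the all-compound median minus 4 SD, cut at about 23% in these data, passing the limit was not always enough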;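 also: 0% = wells killed by 20 µM Hyamine and 100% = untreated DMSO cell wells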); settings: HCT116 beta-catenin knockout viability, CellTiter-Glo, 60 h; at 10 µM; active compounds read low
# [5] = viability of PTEN-null HCT116 cells – cell-based, HCT116 clonal line, CellTiter-Glo, pilot screen (AID 824;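 active = viability at or below 27.92% in each of two runs, the all-compound median minus 4 SD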;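 also: 0% = 20 µM Hyamine control and 100% = vehicle cell control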); settings: HCT116 PTEN-deleted viability, 60 h, at 10 µM, active compounds read low
# [6] = RAM pathway blockade in budding yeast – dse1pr::URA3 reporter, 5-FOA selection, pilot screen (AID 869;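 active = inhibition over a set limit, the all-compound mean plus 3 SD, in both replicate runs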;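 also: 0% = DMSO wells with no growth and 100% = 10 µM 1-NA-PP1 with full growth; RAM network block rescues cells from 5-FOA so hits raise OD615 growth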); settings: S. cerevisiae dse1pr::URA3 5-FOA growth, OD615, 2 d; at 10 µM; active compounds read high; strain carries analog-sensitive mutant Cbk1 kinase
# [7] = RAM signaling pathway blockade in yeast – S. cerevisiae, Pdr1DBD-CYC8 efflux-inhibited sensitized strain, primary screen (AID 1298);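 also: 0% = DMSO untreated cells without growth and 100% = 10 µM 1-NA-PP1 full growth; higher means more yeast growth rescued from 5-FOA killing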; settings: S. cerevisiae cbk1-as DSE1-URA3 strain, 5-FOA growth OD615, 2 d; at 50 µM; active compounds read high
SMILES,growth inhibition [1],growth inhibition [2],viability increase [3],viability [4],viability [5],inhibition [6],RAM network inhibition [7]
O=C(CSc1nnc(Cc2cc(=O)[nH]c(=O)[nH]2)n1-c1ccc(Cl)cc1)NC1CCCC1,-14.1%,-17.7%,-0.76%,108%,104%,1.92%,0.32%
O=C(NCCCN1CCCC1=O)c1ccc2c(c1)ncn2C1CCCCC1,0.37%,2.91%,1.87%,105%,109%,0.03%,10.9%
N#CC1=C2SCN(Cc3ccccc3)CN2C(=O)CC1c1ccccc1F (configuration not stated),-3.35%,15.7%,-4.34%,90.4%,88.4%,1.01%,2.49%
Cc1cc(S(=O)(=O)N2CCN(Cc3ccccc3)CC2)c(C)s1,-11.6%,0.51%,-1.58%,77.1%,81.1%,1.35%,4.48%
CCCCCSc1nc2c(c(=O)[nH]c(=O)n2C)n1CCc1ccccc1,-3.08%,-4.46%,-1.88%,69.6%,87%,2.75%,8.01%
C=CCSC1=N/C(=C\c2ccc(C)o2)C(=O)S1,-9.79%,-6.84%,-3.69%,101%,98.6%,1.58%,2.06%
O=C(Nc1cccnc1)c1cc(-c2ccc(Br)cc2)on1,-9.68%,-9.79%,0.92%,100%,95.9%,0.76%,6.96%
C=Cn1ccnc1P(=S)(c1ccc2c(c1)c1ccccc1n2CC)c1nccn1C=C,-10.3%,-21.9%,-6.67%,16.2% (active),13.8% (active),3.5%,6.54%
CC(=O)C1=C(C)NC(SCC(=O)c2ccccc2)=C(C#N)C1c1ccco1 (configuration not stated),-3.25%,21.2%,-6.35%,55%,56%,1.5%,3.37%
CCOc1ccccc1NC(=O)N1CCCC1C(=O)Nc1ccc(-n2cnnn2)c(C)c1 (configuration not stated),-11.3%,-16.2%,0.16%,102%,97.9%,1.86%,2.1%
CC(CNCc1ccc2c(c1)OCO2)NCc1ccc2c(c1)OCO2 (configuration not stated),-14%,-7.7%,-3.34%,75%,77.2%,-0.175%,1.32%
COc1ccc(-n2c(Cc3cccn3C)nnc2SCC(=O)NC2CCCC2)cc1,-6.13%,5.99%,0.53%,94.1%,92.4%,0.835%,3.89%
CC(=O)C1=C(C)NC(SCC(N)=O)=C(C#N)C1c1cccnc1 (configuration not stated),6.58%,20.8%,1.67%,104%,101%,1.12%,1.65%
Cc1ccnc(SCCn2c(N3CCCCC3)nc3c2c(=O)[nH]c(=O)n3C)n1,-8.7%,-5.05%,0.17%,101%,107%,1.52%,2.14%
COc1ccc(C(=O)N(Cc2nc(-c3ccc(C)cc3)no2)C(C)C)cc1OC,-12.1%,-6.13%,1.37%,93.6%,79.3%,3.8%,5.36%
O=C(c1ccc(CS(=O)(=O)c2ccc(Br)cc2)o1)N1CCOCC1,-10.2%,-12.6%,-0.67%,104%,97.3%,2.23%,0.1%
COc1ccc(OC)c(S(=O)(=O)NCc2cn3c(C)csc3n2)c1,-10.1%,5.41%,-1.77%,103%,96.5%,0.045%,5.95%
CCOC(=O)c1ccc(NC(=O)C23CCC(C)(C(=O)O2)C3(C)C)cc1 (configuration not stated),1.15%,4.45%,1.07%,93.5%,101%,-0.095%,5.33%

SMILES,growth inhibition [1],growth inhibition [2],viability increase [3],viability [4],viability [5],inhibition [6],RAM network inhibition [7]
CCOC(=O)c1cnc2ccc(Br)cc2c1NCC(C)O (configuration not stated),-11.9%,-9.36%,-4.28%,91.4%,89.2%,1.19%,2.79%
CC(=O)C(Sc1ccc2nnc(-c3ccc(F)cc3)n2n1)C(C)=O,2.49%,26.7%,-3.38%,91%,86.3%,-0.355%,7.13%
Cc1ccc2ccc(S(=O)(=O)n3nc(C)cc3C)cc2c1,-6.58%,2.99%,-1.12%,84.9%,81.2%,2.06%,5.5%
O=C(Nc1nnc(-c2ccccc2)o1)Nc1ccccc1Cl,-15.5%,-12%,-0.05%,104%,97.4%,0.165%,4.83%
Cc1cc(Nc2ccc(F)cc2Cl)n2nc(C)nc2n1,-9.76%,-13%,-0.59%,109%,99.6%,1.51%,2.31%
O=C1CC(c2cccs2)CC(O)=C1C=NCCN1CCNCC1 (configuration not stated),-11.8%,-6.3%,-0.54%,98.9%,97.2%,0.995%,-0.42%
COc1ccc(C(=O)/C=C/N2CCCCC2)cc1OC,53.1% (active),74.3% (active),-4.55%,77.8%,86.6%,0.145%,-1.38%
COc1cc(C(=O)Nc2cccc(-c3nc4ccccc4o3)c2C)cc(OC)c1OC,-20.9%,-26.2%,-2.22%,91.2%,98.7%,2.46%,1.35%
CCc1ccc(C2CC(c3ccc(F)cc3)Nc3nc(N)nn32)cc1 (configuration not stated),-4.34%,9.52%,-0.06%,103%,95.4%,-0.41%,7.69%
Cc1cc(C)nc(SCSc2nc(C)cc(C)n2)n1,0.095%,5.64%,-2.17%,104%,103%,1.23%,5.29%
COc1ccc(-c2csc(N3CCN(C(=O)c4ccco4)CC3)n2)cc1,-13%,19%,2.74%,98.5%,85.1%,0.95%,2.04%
O=C(CSc1nc2ccccc2[nH]1)Nc1ccc(F)cc1,3.95%,11.3%,0.83%,97.7%,90.2%,0.255%,5.07%
COC(=O)C(C)NC(=O)C1CCCN1S(=O)(=O)c1cc(C)c(Cl)cc1C (configuration not stated),-5.19%,-6.72%,-1.54%,93.8%,94.9%,0.935%,0.4%
CCOC(=O)c1[nH]c2ccccc2c1NC(=O)c1ccc(Br)o1,-6.18%,-1.93%,-3.95%,70.3%,69.9%,0.96%,7.09%
CC(C)CC(NC(=O)c1ccco1)C(=O)Nc1ccc2c(c1)OCCO2 (configuration not stated),6.21%,1.03%,-1.38%,104%,105%,-0.32%,1.72%
C=C(C)CSc1nc2c(c(=O)[nH]c(=O)n2C)n1CCC(C)C,-17.9%,-22.9%,-2.5%,80.8%,80.9%,1.38%,1.85%
O=C(O)CCCCCN1C(=O)c2ccc(C(=O)O)cc2C1=O,-14.4%,-10.8%,1.08%,103%,105%,1.88%,6.72%
O=C(NCCCN1CCN(c2ccccc2F)CC1)C1CCCN(S(=O)(=O)c2cnc[nH]2)C1 (configuration not stated),4.25%,2.15%,1.39%,95.1%,102%,-0.46%,0.21%
